# Results published in ChEMBL document CHEMBL1629690, “Development of hexadecyloxypropyl tenofovir (CMX157) for treatment of infection caused by wild-type and nucleoside/nucleotide-resistant HIV” (Antimicrob Agents Chemother, 2010).
# Tested on: Human immunodeficiency virus 1
# Assay: Antiviral activity against HIV1 isolate 057 expressing wild type reverse transcriptase gene by phenosense assay
# Type: functional, organism-based
# Conditions: Human immunodeficiency virus 1, isolate 057
# Procedure, shortened: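 In the PhenoSense recombinant virus assay, virus was tested against increasing drug concentrations. EC50 came from the inhibition curve and was compared with a drug-sensitive reference virus.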
row,Structure (SMILES),EC50
1,Cc1cn([C@H]2C[C@H](N=[N+]=[N-])[C@@H](CO)O2)c(=O)[nH]c1=O [ZIDOVUDINE],17 nM

# Tested on: Human immunodeficiency virus 1
# Assay: Antiviral activity against HIV1 isolate 060 harboring reverse transcriptase M41L/D67N/K70R/L210W/T215Y/K219E mutant gene by phenosense assay
# Type: functional, organism-based
# Conditions: Human immunodeficiency virus 1, isolate 060
# Procedure, shortened: (§1)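 Recombinant-virus PhenoSense HIV assay run on a panel of 30 NRTI-resistant HIV-1 mutants and two wild-type viruses. Each virus is tested across increasing drug concentrations to give an inhibition curve and EC50. Fold change is the test recombinant EC50 divided by the EC50 of the drug-sensitive wild-type reference virus.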
row,Structure (SMILES),EC50
1,Cc1cn([C@H]2C[C@H](N=[N+]=[N-])[C@@H](CO)O2)c(=O)[nH]c1=O [ZIDOVUDINE],16000 nM

# Tested on: Human immunodeficiency virus 1
# Assay: Antiviral activity against HIV1 isolate 063 harboring reverse transcriptase M41L/D67N/K70R/M184V/L210W/T215Y/K219E mutant gene by phenosense assay
# Type: functional, organism-based
# Conditions: Human immunodeficiency virus 1, isolate 063
# Procedure, shortened: as §1
row,Structure (SMILES),EC50
1,Cc1cn([C@H]2C[C@H](N=[N+]=[N-])[C@@H](CO)O2)c(=O)[nH]c1=O [ZIDOVUDINE],1600 nM

# Tested on: Human immunodeficiency virus 1
# Assay: Antiviral activity against HIV1 isolate 067 harboring reverse transcriptase A62V/D67G/T69SVG/V75I/T215I mutant gene by phenosense assay
# Type: functional, organism-based
# Conditions: Human immunodeficiency virus 1, isolate 067
# Procedure, shortened: as §1
row,Structure (SMILES),EC50
1,Cc1cn([C@H]2C[C@H](N=[N+]=[N-])[C@@H](CO)O2)c(=O)[nH]c1=O [ZIDOVUDINE],> 25000 nM

# Tested on: Human immunodeficiency virus 1
# Assay: Antiviral activity against HIV1 isolate 069 harboring reverse transcriptase D67E/T69SSG/V75M/M184V/L210W/T215Y mutant gene by phenosense assay
# Type: functional, organism-based
# Conditions: Human immunodeficiency virus 1, isolate 069
# Procedure, shortened: as §1
row,Structure (SMILES),EC50
1,Cc1cn([C@H]2C[C@H](N=[N+]=[N-])[C@@H](CO)O2)c(=O)[nH]c1=O [ZIDOVUDINE],8700 nM

# Tested on: Human immunodeficiency virus 1
# Assay: Antiviral activity against HIV1 isolate 071 harboring reverse transcriptase 65R/S68N/184V mutant gene by phenosense assay
# Type: functional, organism-based
# Conditions: Human immunodeficiency virus 1, isolate 071
# Procedure, shortened: as §1
row,Structure (SMILES),EC50
1,Cc1cn([C@H]2C[C@H](N=[N+]=[N-])[C@@H](CO)O2)c(=O)[nH]c1=O [ZIDOVUDINE],11 nM

# Tested on: Human immunodeficiency virus 1
# Assay: Antiviral activity against HIV1 isolate 153 harboring reverse transcriptase L74V mutant gene by phenosense assay
# Type: functional, organism-based
# Conditions: Human immunodeficiency virus 1, isolate 153
# Procedure, shortened: as §1
row,Structure (SMILES),EC50
1,Cc1cn([C@H]2C[C@H](N=[N+]=[N-])[C@@H](CO)O2)c(=O)[nH]c1=O [ZIDOVUDINE],11 nM

# Tested on: Human immunodeficiency virus 1
# Assay: Antiviral activity against HIV1 isolate 157 harboring reverse transcriptase L74V/M184V mutant gene by phenosense assay
# Type: functional, organism-based
# Conditions: Human immunodeficiency virus 1, isolate 157
# Procedure, shortened: as §1
row,Structure (SMILES),EC50
1,Cc1cn([C@H]2C[C@H](N=[N+]=[N-])[C@@H](CO)O2)c(=O)[nH]c1=O [ZIDOVUDINE],6 nM

# Tested on: Human immunodeficiency virus 1
# Assay: Antiviral activity against HIV1 isolate 162 harboring reverse transcriptase A62V/V75I/F77L/Y115F/F116Y/Q151M/M184V mutant gene by phenosense assay
# Type: functional, organism-based
# Conditions: Human immunodeficiency virus 1, isolate 162
# Procedure, shortened: as §1
row,Structure (SMILES),EC50
1,Cc1cn([C@H]2C[C@H](N=[N+]=[N-])[C@@H](CO)O2)c(=O)[nH]c1=O [ZIDOVUDINE],4200 nM

# Tested on: Human immunodeficiency virus 1
# Assay: Antiviral activity against HIV1 isolate 180 harboring reverse transcriptase K65R mutant gene obtained as site-directed mutant of NL4-3 by phenosense assay
# Type: functional, organism-based
# Conditions: Human immunodeficiency virus 1, isolate 180
# Procedure, shortened: as §1
row,Structure (SMILES),EC50
1,Cc1cn([C@H]2C[C@H](N=[N+]=[N-])[C@@H](CO)O2)c(=O)[nH]c1=O [ZIDOVUDINE],14 nM

# Tested on: Human immunodeficiency virus 1
# Assay: Antiviral activity against HIV1 isolate 188 harboring reverse transcriptase T215Y/M184V mutant gene by phenosense assay
# Type: functional, organism-based
# Conditions: Human immunodeficiency virus 1, isolate 188
# Procedure, shortened: as §1
row,Structure (SMILES),EC50
1,Cc1cn([C@H]2C[C@H](N=[N+]=[N-])[C@@H](CO)O2)c(=O)[nH]c1=O [ZIDOVUDINE],71 nM

# Tested on: Human immunodeficiency virus 1
# Assay: Antiviral activity against HIV1 isolate 200 harboring reverse transcriptase M41L/L210W/T215Y mutant gene by phenosense assay
# Type: functional, organism-based
# Conditions: Human immunodeficiency virus 1, isolate 200
# Procedure, shortened: as §1
row,Structure (SMILES),EC50
1,Cc1cn([C@H]2C[C@H](N=[N+]=[N-])[C@@H](CO)O2)c(=O)[nH]c1=O [ZIDOVUDINE],2700 nM

# Tested on: Human immunodeficiency virus 1
# Assay: Antiviral activity against HIV1 isolate 201 harboring reverse transcriptase M41L/L210W/T215Y mutant gene by phenosense assay
# Type: functional, organism-based
# Conditions: Human immunodeficiency virus 1, isolate 201
# Procedure, shortened: as §1
row,Structure (SMILES),EC50
1,Cc1cn([C@H]2C[C@H](N=[N+]=[N-])[C@@H](CO)O2)c(=O)[nH]c1=O [ZIDOVUDINE],2700 nM

# Tested on: Human immunodeficiency virus 1
# Assay: Antiviral activity against HIV1 isolate 203 harboring reverse transcriptase M41L/L210W/T215Y/M184V mutant gene by phenosense assay
# Type: functional, organism-based
# Conditions: Human immunodeficiency virus 1, isolate 203
# Procedure, shortened: (§2)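 PhenoSense HIV recombinant virus assay: patient-derived HIV-1 with major NRTI resistance mutations tested against increasing drug concentrations to give inhibition curves. EC50 is the concentration giving 50% inhibition. Fold change is the test recombinant EC50 divided by the EC50 of a drug-sensitive wild-type reference virus. Panel of 30 NRTI-resistant isolates plus two wild-type viruses.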
row,Structure (SMILES),EC50
1,Cc1cn([C@H]2C[C@H](N=[N+]=[N-])[C@@H](CO)O2)c(=O)[nH]c1=O [ZIDOVUDINE],87 nM

# Tested on: Human immunodeficiency virus 1
# Assay: Antiviral activity against HIV1 isolate 211 harboring reverse transcriptase D67N/K70R/T215F/K219E/M184V mutant gene by phenosense assay
# Type: functional, organism-based
# Conditions: Human immunodeficiency virus 1, isolate 211
# Procedure, shortened: as §2
row,Structure (SMILES),EC50
1,Cc1cn([C@H]2C[C@H](N=[N+]=[N-])[C@@H](CO)O2)c(=O)[nH]c1=O [ZIDOVUDINE],190 nM

# Tested on: Human immunodeficiency virus 1
# Assay: Antiviral activity against HIV1 isolate 212 harboring reverse transcriptase L210W/T215Y mutant gene by phenosense assay
# Type: functional, organism-based
# Conditions: Human immunodeficiency virus 1, isolate 212
# Procedure, shortened: as §2
row,Structure (SMILES),EC50
1,Cc1cn([C@H]2C[C@H](N=[N+]=[N-])[C@@H](CO)O2)c(=O)[nH]c1=O [ZIDOVUDINE],210 nM

# Tested on: Human immunodeficiency virus 1
# Assay: Antiviral activity against HIV1 isolate 215 harboring reverse transcriptase D67N/K70E mutant gene by phenosense assay
# Type: functional, organism-based
# Conditions: Human immunodeficiency virus 1, isolate 215
# Procedure, shortened: as §2
row,Structure (SMILES),EC50
1,Cc1cn([C@H]2C[C@H](N=[N+]=[N-])[C@@H](CO)O2)c(=O)[nH]c1=O [ZIDOVUDINE],6 nM
